According to ChEMBL document CHEMBL4130626, “α-Arylidene Diacylglycerol-Lactones (DAG-Lactones) as Selective Ras Guanine-Releasing Protein 3 (RasGRP3) Ligands” (J Med Chem, 2018):
Activity calls are given as the source filed them. The calls are words filed in the database; no cut-off is given here.

What was measured:
[1] = biological target: Protein kinase C delta type (Homo sapiens, UniProt Q05655); experiment: Activation of PKCdelta (unknown origin) expressed in HEK293 cells harboring GFP-tagged RasGRP1 assessed as phosphorylation at ser299 residues after 30 mins by immunoblot method; type: cell-based
Summary of the method: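 PKCδ activation read as phospho-S299 on western blots of lysates (50 µg protein, 10% SDS-PAGE, milk blocking, anti-PKCδS299 overnight). Cells: GFP-RasGRP1/3-transfected HEK293 or LNCaP, or Ramos, treated 30 min at 37 °C with half-log doses (maximum 10 µM), 1000 nM PMA or DMSO. Scanned intensities normalized to 1000 nM PMA; EC50 mean ± SEM, n = 3; values above 10 µM extrapolated.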

[2] = biological target: T1, Ras guanyl-releasing protein 3 (Homo sapiens, UniProt Q8IV61); experiment: Activation of RasGRP3 in human Ramos cells after 30 mins by immunoblot method; type: cell-based
T1 sequence (Q8IV61 whole entry): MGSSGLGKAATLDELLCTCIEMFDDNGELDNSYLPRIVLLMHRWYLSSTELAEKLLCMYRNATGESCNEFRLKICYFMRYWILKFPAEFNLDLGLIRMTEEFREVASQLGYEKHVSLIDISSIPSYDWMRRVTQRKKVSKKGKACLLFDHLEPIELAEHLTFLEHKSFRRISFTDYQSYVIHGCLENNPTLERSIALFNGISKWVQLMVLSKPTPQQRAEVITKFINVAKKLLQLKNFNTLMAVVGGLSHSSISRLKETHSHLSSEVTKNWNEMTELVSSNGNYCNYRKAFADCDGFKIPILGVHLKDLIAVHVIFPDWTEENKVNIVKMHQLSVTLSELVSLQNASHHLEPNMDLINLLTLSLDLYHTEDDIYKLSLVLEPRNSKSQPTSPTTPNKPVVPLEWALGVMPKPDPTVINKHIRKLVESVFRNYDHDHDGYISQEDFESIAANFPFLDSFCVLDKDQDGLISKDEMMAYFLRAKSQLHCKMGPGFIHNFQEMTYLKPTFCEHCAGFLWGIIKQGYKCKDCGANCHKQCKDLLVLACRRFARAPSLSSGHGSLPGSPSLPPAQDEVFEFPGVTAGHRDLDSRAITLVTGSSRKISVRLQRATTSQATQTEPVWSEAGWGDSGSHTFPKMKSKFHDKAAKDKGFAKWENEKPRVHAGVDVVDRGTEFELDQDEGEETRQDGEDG
Summary of the method: (§1)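 Cells expressing GFP-RasGRP1/3 (HEK293 or LNCaP, 48 h after plating, transfected; expression checked by fluorescence 24-48 h later) or Ramos with endogenous RasGRP3 treated with half-log increasing concentrations (max 10 µM), 1000 nM PMA or DMSO, 37 °C, 30 min, 5% CO2. RasGTP by Raf1 RBD bead pulldown and anti-Pan-Ras immunoblot; pERK by western blot. Band intensities normalized to 1000 nM PMA; EC50 from n = 3.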

Homo sapiens [3] = species: Homo sapiens; experiment: Selectivity ratio of EC50 for PKCdelta (unknown origin) expressed in human LNCAP cells harboring GFP-tagged RasGRP1 to EC50 for GFP-tagged RasGRP1 (unknown origin) expressed in human LNCAP cells; type: cell-based
Homo sapiens [4] = species: Homo sapiens; experiment: Selectivity ratio of EC50 for PKCdelta (unknown origin) expressed in HEK293 cells harboring GFP-tagged RasGRP1 to EC50 for GFP-tagged RasGRP1 (unknown origin) expressed in HEK293 cells assessed as ERK1/2 phosphorylation; type: cell-based
Homo sapiens [5] = species: Homo sapiens; experiment: Selectivity ratio of EC50 for PKCdelta in human Ramos cells expressing RasGRP3 to EC50 for RasGRP3 in human Ramos cells assessed as ERK1/2 phosphorylation; type: cell-based
[6] = biological target: T1, Ras guanyl-releasing protein 3; experiment: Activation of GFP-tagged RasGRP3 (unknown origin) expressed in human LNCAP cells assessed as ERK1/2 phosphorylation after 30 mins by immunoblot method; type: cell-based; summary of the method: as §1
[7] = biological target: T1, Ras guanyl-releasing protein 3; experiment: Activation of GFP-tagged RasGRP3 (unknown origin) expressed in human LNCAP cells after 30 mins by immunoblot method; type: cell-based; summary of the method: as §1
[8] = biological target: T1, Ras guanyl-releasing protein 3; experiment: Activation of GFP-tagged RasGRP3 (unknown origin) expressed in HEK293 cells after 30 mins by immunoblot method; type: cell-based
Summary of the method: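 HEK293 cells grown in EMEM + 10% FBS, transfected after 48 h with GFP-RasGRP3 (Lipofectamine Plus). Treated 30 min at 37 °C, 5% CO2, with half-log increasing concentrations up to 10 µM, 1000 nM PMA or DMSO. Active Ras pulled down from lysates on Raf1-RBD agarose (60 min, 4 °C), immunoblotted with anti-Pan-Ras. Band intensity normalised to 1000 nM PMA. EC50 is the mean of n = 3.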

Homo sapiens [9] = species: Homo sapiens; experiment: Selectivity ratio of EC50 for PKCdelta (unknown origin) expressed in HEK293 cells harboring GFP-tagged RasGRP3 to EC50 for GFP-tagged RasGRP3 (unknown origin) expressed in HEK293 cells assessed as ERK1/2 phosphorylation; type: cell-based
[10] = biological target: T2, Ras guanyl-releasing protein 3 (Homo sapiens) (UniProt Q8IV61); experiment: Displacement of [3H]PDBu from full length MBP-tagged human RasGRP3 expressed in Escherichia coli BL21 (DE3) after 5 mins in presence of phosphatidylserine by scintillation counting
T2 sequence (whole entry): T1 sequence (Q8IV61 whole entry)
Summary of the method: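 Competition of [3H]PDBu binding by polyethylene glycol precipitation, with 100 µg/ml phosphatidylserine and ≤0.003% Triton X-100, 5 min at 37 °C. Proteins: full-length purified human PKCα, PKCε; full-length RasGRP1; MBP-RasGRP3 from E. coli BL21(DE3) induced with 0.3 mM IPTG 6 h at room temperature. Ki mean ± SEM of ≥2 experiments, triplicate points.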

Chain of Protein kinase C delta type (Q05655 whole entry): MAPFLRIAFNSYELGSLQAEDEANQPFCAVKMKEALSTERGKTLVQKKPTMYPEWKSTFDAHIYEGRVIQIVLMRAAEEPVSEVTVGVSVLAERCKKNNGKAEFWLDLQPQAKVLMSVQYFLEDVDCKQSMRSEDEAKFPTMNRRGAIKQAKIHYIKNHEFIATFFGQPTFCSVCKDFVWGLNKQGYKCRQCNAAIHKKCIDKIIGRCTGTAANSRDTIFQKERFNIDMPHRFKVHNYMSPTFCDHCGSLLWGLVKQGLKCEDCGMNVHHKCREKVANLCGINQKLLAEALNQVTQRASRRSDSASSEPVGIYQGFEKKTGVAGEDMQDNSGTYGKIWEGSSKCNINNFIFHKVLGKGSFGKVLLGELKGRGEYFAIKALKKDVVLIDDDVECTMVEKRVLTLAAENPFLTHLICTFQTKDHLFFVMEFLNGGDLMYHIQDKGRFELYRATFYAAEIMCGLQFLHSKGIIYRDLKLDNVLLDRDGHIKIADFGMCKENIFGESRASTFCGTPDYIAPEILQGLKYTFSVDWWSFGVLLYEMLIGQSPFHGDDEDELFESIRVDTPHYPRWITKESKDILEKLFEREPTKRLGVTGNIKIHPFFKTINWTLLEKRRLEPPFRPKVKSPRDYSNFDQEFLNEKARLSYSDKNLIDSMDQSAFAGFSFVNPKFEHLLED

EC50 [1]: 12600 nM | EC50 [2]: 860 nM | EC50 [6]: 2980 nM | EC50 [7]: 640 nM | EC50 [8]: 1830 nM | inhibition [10]: Active
Structure (SMILES): Cn1cc(/C=C2\CC(CO)(COC(=O)C(C)(C)C)OC2=O)c2ccccc21 (stereo not given)
Ratio EC50 (Homo sapiens [3]): 8.3 | Ratio EC50 (Homo sapiens [4]): 2.6 | Ratio EC50 (Homo sapiens [5]): 4 | Ratio EC50 (Homo sapiens [9]): 3.6
